Reference: ChEMBL document CHEMBL3120083, “Discovery of N-[4-[6-tert-butyl-5-methoxy-8-(6-methoxy-2-oxo-1H-pyridin-3-yl)-3-quinolyl]phenyl]methanesulfonamide (RG7109), a potent inhibitor of the hepatitis C virus NS5B polymerase” (J Med Chem, 2014)
In brackets after ≈: the same amount, converted by molar mass.

Experiments:
[1] = Oral bioavailability in Beagle dog at 3 mg/kg of compound as aqueous suspension; type: ADME, organism-based, Canis lupus familiaris; details: in vivo
[2] = AUC (0 to infinity) in Beagle dog at 3 mg/kg, po of compound as aqueous suspension; type: ADME, organism-based, Canis lupus familiaris; parameters: time infinity, dose 3 mg/kg, route oral; details: plasma
[3] = Drug uptake in Beagle dog at 3 mg/kg, po of compound as aqueous suspension measured at 8 hrs; type: ADME, organism-based, Canis lupus familiaris; parameters: dose 3 mg/kg, route oral; details: in vivo, read-out: Drug uptake
[4] = Cmax in Beagle dog at 3 mg/kg, po of compound as aqueous suspension; type: ADME, organism-based, Canis lupus familiaris; parameters: dose 3 mg/kg, route oral; details: in vivo
[5] = Half life in Beagle dog at 1 mg/kg, iv; type: ADME, organism-based, Canis lupus familiaris; parameters: dose 1 mg/kg, route intravenous; details: in vivo
Procedure, shortened: (§1)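 Single intravenous bolus via tail vein or jugular cannula of dual-cannulated animals, vehicle 2% dimethyl acetamide/20% PEG400/23.4% HPBCD. EDTA blood typically taken at 0.08, 0.25, 0.5, 1, 2, 4, 6, 8 and 24 h from the remaining cannulas. Plasma drug measured by LC/MS/MS following acetonitrile protein precipitation.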

[6] = Volume of distribution at steady state in Beagle dog at 1 mg/kg, iv; type: ADME, organism-based, Canis lupus familiaris; parameters: dose 1 mg/kg, route intravenous; details: in vivo, read-out: Vdss; procedure, shortened: as §1
[7] = Clearance in Beagle dog at 1 mg/kg, iv; type: ADME, organism-based, Canis lupus familiaris; parameters: dose 1 mg/kg, route intravenous; details: in vivo; procedure, shortened: as §1
[8] = Oral bioavailability in Wistar/Han rat at 30 mg/kg of compound as aqueous suspension; type: ADME, organism-based; details: in vivo
[9] = AUC (0 to infinity) in Wistar/Han rat at 30 mg/kg, po of compound as aqueous suspension; type: ADME, organism-based; parameters: time infinity, dose 30 mg/kg, route oral; details: plasma
[10] = Drug uptake in Wistar/Han rat at 30 mg/kg, po of compound as aqueous suspension measured at 8 hrs; type: ADME, organism-based; parameters: dose 30 mg/kg, route oral; details: in vivo, read-out: Drug uptake
[11] = Cmax in Wistar/Han rat at 30 mg/kg, po of compound as aqueous suspension; type: ADME, organism-based; parameters: dose 30 mg/kg, route oral; details: in vivo
[12] = Half life in Wistar/Han rat at 3 mg/kg, iv; type: ADME, organism-based; parameters: dose 3 mg/kg, route intravenous; details: in vivo; procedure, shortened: as §1
[13] = Volume of distribution at steady state in Wistar/Han rat at 3 mg/kg, iv; type: ADME, organism-based; parameters: dose 3 mg/kg, route intravenous; details: in vivo, read-out: Vdss; procedure, shortened: as §1
[14] = Clearance in Wistar/Han rat at 3 mg/kg, iv; type: ADME, organism-based; parameters: dose 3 mg/kg, route intravenous; details: in vivo; procedure, shortened: as §1
Hepatitis C virus [15] = assay: Antiviral activity against Hepatitis C virus genotype 1b clinical isolate RO-10 expressing NS5B assessed as inhibition of viral replication after 4 days by luciferase reporter gene assay; type: functional, organism-based, Hepacivirus hominis; details: genotype 1b clinical isolate RO-10, 96 h
Hepatitis C virus [16] = assay: Antiviral activity against Hepatitis C virus genotype 1b clinical isolate RO-8 expressing NS5B assessed as inhibition of viral replication after 4 days by luciferase reporter gene assay; type: functional, organism-based, Hepacivirus hominis; details: genotype 1b clinical isolate RO-8, 96 h
Hepatitis C virus [17] = assay: Antiviral activity against Hepatitis C virus genotype 1b clinical isolate RO-7 expressing NS5B assessed as inhibition of viral replication after 4 days by luciferase reporter gene assay; type: functional, organism-based, Hepacivirus hominis; details: genotype 1b clinical isolate RO-7, 96 h
Hepatitis C virus [18] = assay: Antiviral activity against Hepatitis C virus genotype 1b clinical isolate RO-4 expressing NS5B assessed as inhibition of viral replication after 4 days by luciferase reporter gene assay; type: functional, organism-based, Hepacivirus hominis; details: genotype 1b clinical isolate RO-4, 96 h
Hepatitis C virus [19] = assay: Antiviral activity against Hepatitis C virus genotype 1b clinical isolate RO-3 expressing NS5B assessed as inhibition of viral replication after 4 days by luciferase reporter gene assay; type: functional, organism-based, Hepacivirus hominis; details: genotype 1b clinical isolate RO-3, 96 h
Hepatitis C virus [20] = assay: Antiviral activity against Hepatitis C virus genotype 1b clinical isolate RO-2 expressing NS5B assessed as inhibition of viral replication after 4 days by luciferase reporter gene assay; type: functional, organism-based, Hepacivirus hominis; details: genotype 1b clinical isolate RO-2, 96 h
Hepatitis C virus [21] = assay: Antiviral activity against Hepatitis C virus genotype 1b clinical isolate RO-1 expressing NS5B assessed as inhibition of viral replication after 4 days by luciferase reporter gene assay; type: functional, organism-based, Hepacivirus hominis; details: genotype 1b clinical isolate RO-1, 96 h
Hepatitis C virus [22] = assay: Antiviral activity against Hepatitis C virus genotype 1b Con1 expressing NS5B assessed as inhibition of viral replication after 4 days by luciferase reporter gene assay; type: functional, organism-based, Hepacivirus hominis; details: isolate Con1, 96 h
Hepatitis C virus [23] = assay: Antiviral activity against Hepatitis C virus genotype 1a clinical isolate RO-41 expressing NS5B assessed as inhibition of viral replication after 4 days by luciferase reporter gene assay; type: functional, organism-based, Hepacivirus hominis; details: genotype 1a clinical isolate RO-41, 96 h
Hepatitis C virus [24] = assay: Antiviral activity against Hepatitis C virus genotype 1a clinical isolate RO-38 expressing NS5B assessed as inhibition of viral replication after 4 days by luciferase reporter gene assay; type: functional, organism-based, Hepacivirus hominis; details: genotype 1a clinical isolate RO-38, 96 h
Hepatitis C virus [25] = assay: Antiviral activity against Hepatitis C virus genotype 1a clinical isolate RO-35 expressing NS5B assessed as inhibition of viral replication after 4 days by luciferase reporter gene assay; type: functional, organism-based, Hepacivirus hominis; details: genotype 1a clinical isolate RO-35, 96 h
Hepatitis C virus [26] = assay: Antiviral activity against Hepatitis C virus genotype 1a clinical isolate RO-34 expressing NS5B assessed as inhibition of viral replication after 4 days by luciferase reporter gene assay; type: functional, organism-based, Hepacivirus hominis; details: genotype 1a clinical isolate RO-34, 96 h
Hepatitis C virus [27] = assay: Antiviral activity against Hepatitis C virus genotype 1a clinical isolate RO-33 expressing NS5B assessed as inhibition of viral replication after 4 days by luciferase reporter gene assay; type: functional, organism-based, Hepacivirus hominis; details: genotype 1a clinical isolate RO-33, 96 h
Hepatitis C virus [28] = assay: Antiviral activity against Hepatitis C virus genotype 1a clinical isolate RO-28 expressing NS5B assessed as inhibition of viral replication after 4 days by luciferase reporter gene assay; type: functional, organism-based, Hepacivirus hominis; details: genotype 1a clinical isolate RO-28, 96 h
Hepatitis C virus [29] = assay: Antiviral activity against Hepatitis C virus genotype 1a clinical isolate RO-24 expressing NS5B assessed as inhibition of viral replication after 4 days by luciferase reporter gene assay; type: functional, organism-based, Hepacivirus hominis; details: genotype 1a clinical isolate RO-24, 96 h
Hepatitis C virus [30] = assay: Antiviral activity against Hepatitis C virus genotype 1a clinical isolate RO-18 expressing NS5B assessed as inhibition of viral replication after 4 days by luciferase reporter gene assay; type: functional, organism-based, Hepacivirus hominis; details: genotype 1a clinical isolate RO-18, 96 h
Hepatitis C virus [31] = assay: Antiviral activity against Hepatitis C virus genotype 1a H77 expressing NS5B assessed as inhibition of viral replication after 4 days by luciferase reporter gene assay; type: functional, organism-based, Hepacivirus hominis; details: genotype 1a H77, 96 h
Hepatitis C virus [32] = assay: Ratio of EC50 for Hepatitis C virus genotype 1b Con1 in presence of human serum to EC50 for Hepatitis C virus genotype 1b Con1; type: functional, Hepacivirus hominis, isolate Con1
Hepatitis C virus [33] = assay: Ratio of EC50 for Hepatitis C virus genotype 1a H77 in presence of human serum to EC50 for Hepatitis C virus genotype 1a H77; type: functional, Hepacivirus hominis
Hepatitis C virus [34] = assay: Antiviral activity against Hepatitis C virus genotype 1b Con1 infected in human 2209-23 cells after 72 hrs by luciferase reporter gene assay in presence of 40% human serum; type: functional, organism-based, Hepacivirus hominis; details: isolate Con1, 2209-23, 72 h
Hepatitis C virus [35] = assay: Antiviral activity against Hepatitis C virus genotype 1a H77 infected in human 2209-23 cells after 72 hrs by luciferase reporter gene assay in presence of 40% human serum; type: functional, organism-based, Hepacivirus hominis; details: genotype 1a H77, 2209-23, 72 h
[36] = Ratio of EC50 for Hepatitis C virus genotype 1a H77 to EC50 for Hepatitis C virus genotype 1b Con1; type: functional
[37] = Thermodynamic solubility of the compound; type: physicochemical; details: read-out: Therm_solubility
Hepatitis C virus [38] = assay: Antiviral activity against Hepatitis C virus genotype 1b Con1 infected in human 2209-23 cells after 72 hrs by luciferase reporter gene assay; type: functional, organism-based, Hepacivirus hominis; details: isolate Con1, 2209-23, 72 h
Procedure, shortened: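 Stable GT-1b Con1 subgenomic replicon cell line expressing a renilla luciferase reporter, used as the readout of inhibition. EC50 from luciferase signal, n 2.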

Hepatitis C virus [39] = assay: Antiviral activity against Hepatitis C virus genotype 1a H77 infected in human 2209-23 cells after 72 hrs by luciferase reporter gene assay; type: functional, organism-based, Hepacivirus hominis; details: genotype 1a H77, 2209-23, 72 h
Hepatitis C virus [40] = assay: Antiviral activity against Hepatitis C virus genotype 1b clinical isolate RO-9 expressing NS5B assessed as inhibition of viral replication after 4 days by luciferase reporter gene assay; type: functional, organism-based, Hepacivirus hominis; details: genotype 1b clinical isolate RO-9, 96 h

**Q.** With `COc1ccc(-c2cc(C(C)(C)C)c(OC)c3cc(N4CC[C@H](CNS(C)(=O)=O)C4)cnc23)c(=O)[nH]1` as the compound, how does the bioavailability [1] read?
**A.** 36%

**Q.** What about the AUC(0-inf) [2] of the same compound?
**A.** 4.2 µg·h/mL

**Q.** And the concentration at 8 h [3]?
**A.** 0.21 µg/mL

**Q.** And the Cmax [4]?
**A.** 0.36 µg/mL

**Q.** And the half-life [5]?
**A.** 5.1 h

**Q.** What about the Vd [6] of the same compound?
**A.** 1.5 L/kg

**Q.** And the clearance [7]?
**A.** 0.264 L/h/kg

**Q.** What about the bioavailability [8] of the same compound?
**A.** 100%

**Q.** And the AUC(0-inf) [9]?
**A.** 37 µg·h/mL

**Q.** And the concentration at 8 h [10]?
**A.** 1.79 µg/mL

**Q.** What about the Cmax [11] of the same compound?
**A.** 3.8 µg/mL

**Q.** What about the half-life [12] of the same compound?
**A.** 5.6 h

**Q.** What about the Vd [13] of the same compound?
**A.** 2.3 L/kg

**Q.** And the clearance [14]?
**A.** 0.828 L/h/kg

**Q.** And the EC50 (Hepatitis C virus [15])?
**A.** 1.67 nM

**Q.** What about the EC50 (Hepatitis C virus [16]) of the same compound?
**A.** 0.33 nM

**Q.** What about the EC50 (Hepatitis C virus [17]) of the same compound?
**A.** 3.05 nM

**Q.** And the EC50 (Hepatitis C virus [18])?
**A.** 0.8 nM

**Q.** And the EC50 (Hepatitis C virus [19])?
**A.** 6.1 nM

**Q.** What about the EC50 (Hepatitis C virus [20]) of the same compound?
**A.** 4 nM

**Q.** And the EC50 (Hepatitis C virus [21])?
**A.** 0.3 nM

**Q.** And the EC50 (Hepatitis C virus [22])?
**A.** 1.2 nM

**Q.** What about the EC50 (Hepatitis C virus [23]) of the same compound?
**A.** 0.27 nM

**Q.** And the EC50 (Hepatitis C virus [24])?
**A.** 9.5 nM

**Q.** And the EC50 (Hepatitis C virus [25])?
**A.** 0.5 nM

**Q.** And the EC50 (Hepatitis C virus [26])?
**A.** 0.4 nM

**Q.** And the EC50 (Hepatitis C virus [27])?
**A.** 0.7 nM

**Q.** What about the EC50 (Hepatitis C virus [28]) of the same compound?
**A.** 0.2 nM

**Q.** And the EC50 (Hepatitis C virus [29])?
**A.** 2.5 nM

**Q.** And the EC50 (Hepatitis C virus [30])?
**A.** 0.5 nM

**Q.** What about the EC50 (Hepatitis C virus [31]) of the same compound?
**A.** 0.65 nM

**Q.** And the “Ratio EC50” value (Hepatitis C virus [32])?
**A.** 0.6

**Q.** And the “Ratio EC50” value (Hepatitis C virus [33])?
**A.** 0.6

**Q.** What about the EC50 (Hepatitis C virus [34]) of the same compound?
**A.** 7.5 nM

**Q.** What about the EC90 (Hepatitis C virus [34]) of the same compound?
**A.** 44 nM

**Q.** And the EC50 (Hepatitis C virus [35])?
**A.** 10 nM

**Q.** What about the EC90 (Hepatitis C virus [35]) of the same compound?
**A.** 61 nM

**Q.** What about the “Ratio EC50” value [36] of the same compound?
**A.** 1.4

**Q.** What about the solubility thermodynamic [37] of the same compound?
**A.** 0.039 mg/mL (≈ 75.8 µM)

**Q.** And the EC50 (Hepatitis C virus [38])?
**A.** 12 nM

**Q.** What about the EC50 (Hepatitis C virus [39]) of the same compound?
**A.** 17 nM

**Q.** What about the EC50 (Hepatitis C virus [40]) of the same compound?
**A.** 3.5 nM
